What is called solubility is the dissolved amount per volume that the medium holds. A high value points to much dissolved substance. For orientation: inhibition means the share of the control response that was lost under treatment. The Ki is a measure of affinity in units of concentration, obtained from inhibition or displacement. A low value points to tighter binding. The IC50 is the concentration at which inhibition is half-maximal. Read a low IC50 as greater potency. For orientation: ED50 means the midpoint of the dose-response relation. As a reminder, the efflux ratio is the permeability from basolateral to apical divided by that in the opposite direction, in the common usage. For orientation: bioavailability means the share of a dose that reaches the circulation, judged against a reference dose that is usually intravenous. Low values mean poor availability, high ones good availability.

Calls of active or inactive are those of the source. The rule behind the calls is not given here.

A short description of series [1]: Solubility in water. The format is physicochemical.
Series [2] concerns the target T1, Sodium- and chloride-dependent glycine transporter 1 (Homo sapiens) (UniProt P48067).
T1 sequence (whole entry): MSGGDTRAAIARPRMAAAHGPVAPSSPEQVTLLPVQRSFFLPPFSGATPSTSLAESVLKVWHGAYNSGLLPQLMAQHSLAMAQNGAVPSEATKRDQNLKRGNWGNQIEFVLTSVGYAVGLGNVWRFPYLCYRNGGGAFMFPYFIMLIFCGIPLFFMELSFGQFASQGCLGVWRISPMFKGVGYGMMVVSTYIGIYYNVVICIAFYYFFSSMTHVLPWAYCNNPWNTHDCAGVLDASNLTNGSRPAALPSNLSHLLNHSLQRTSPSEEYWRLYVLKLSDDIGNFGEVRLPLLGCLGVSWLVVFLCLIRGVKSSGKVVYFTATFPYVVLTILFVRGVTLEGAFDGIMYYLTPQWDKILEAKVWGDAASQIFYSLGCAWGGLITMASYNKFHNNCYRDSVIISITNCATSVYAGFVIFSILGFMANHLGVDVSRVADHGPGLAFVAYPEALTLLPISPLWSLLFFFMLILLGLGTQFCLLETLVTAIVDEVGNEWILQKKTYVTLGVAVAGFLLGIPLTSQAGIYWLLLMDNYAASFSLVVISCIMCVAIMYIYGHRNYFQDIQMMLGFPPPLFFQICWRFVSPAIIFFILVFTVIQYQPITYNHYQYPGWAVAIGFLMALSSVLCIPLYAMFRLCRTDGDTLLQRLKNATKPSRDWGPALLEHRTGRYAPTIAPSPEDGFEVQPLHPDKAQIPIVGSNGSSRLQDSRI
Put plainly: Inhibition of GlyT1c (unknown origin) expressed in Xenopus laevis oocytes clamped at -60 mV assessed as reduction in 10 uM glycine-induced membrane currents at 300 nM pre-treated with glycine for 1 min followed by compound dosing for 3 mins by two-electrode voltage clamp assay. The format is cell-based. A digest of the protocol:
(§1)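 Oocytes expressing GlyT1c were stimulated with 10 µM or 3000 µM glycine to evoke transporter current. Compound at 300 nM was added to the glycine solution, and % inhibition of the current was calculated. Mode of inhibition was judged by comparing inhibition at the two glycine levels. Data are mean ± SD, N>4 oocytes.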
On the technique in general: Two-electrode voltage clamp holds a large cell at a set potential and records current.

In series [3] the target is T1, Sodium- and chloride-dependent glycine transporter 1 (Homo sapiens). The series is described as follows: Inhibition of GlyT1c (unknown origin) expressed in Xenopus laevis oocytes clamped at -60 mV assessed as reduction in 3000 uM glycine-induced membrane currents at 300 nM pre-treated with glycine for 1 min followed by compound dosing for 3 mins by two-electrode voltage clamp assay. The format is cell-based. A digest of the protocol:
as §1

Series [4] is described as follows: fCmax in Sprague-Dawley rat brain at 2 mg/kg, ip measured after 8 to 24 hrs by LC-MS/MS method. The format is ADME, organism-based. Particulars: in vivo.
In series [5] the target is T2, Sodium- and chloride-dependent glycine transporter 1 (Homo sapiens, UniProt P48067).
T2 sequence (P48067 whole entry): T1 sequence (whole entry)
Put plainly: Displacement of [3H]N-Methyl-SSR504734 from human GlyT1c expressed in cell membranes incubated for 1 hr by liquid scintillation spectrometry. In general terms: Loss of bound radioactivity is the signal in a displacement assay; it reports binding, not function.

For series [6], the target named is Voltage-gated inwardly rectifying potassium channel KCNH2 (Homo sapiens, UniProt Q12809). Put plainly: Inhibition of human ERG.
A short description of series [7]: Clearance in rat liver microsomes at 0.5 uM incubated up to 30 mins in presence of NADPH by LC-MS/MS method. The format is ADME, microsome. Conditions: read-out: CLH.
Series [8] in a line: Permeability in MDCK2-MDR1 cells at 1 uM incubated fro 1 hr by LC-MS/MS method. The format is ADME, cell-based, Canis lupus familiaris. Conditions: dog, MDCK-MDR1; read-out: permeability.
Series [9] has as its system Mus musculus. The series is described as follows: In-vivo binding affinity to GlyT1 in mouse assessed as target occupancy in forebrains dosed intraperitoneally using [3H]N-methyl-SSR504734 as radioligand after 1 hr by liquid scintillation counting method. The format is functional. Particulars: ip. A digest of the protocol:
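Mice dosed i.p. at several doses; forebrain homogenates then tested ex vivo for binding of a GlyT1 radioligand to give target occupancy, with ED50 for 50% occupancy estimated across the dose range.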

A short description of series [10]: Clearance in human liver microsomes at 0.5 uM incubated up to 30 mins in presence of NADPH by LC-MS/MS method. The format is ADME, microsome. Conditions: read-out: CLH. For orientation: Liver microsomes are vesicles of endoplasmic reticulum, rich in cytochrome P450 enzymes.
Series [11] concerns Mus musculus. Put plainly: Reversal of L687,414-induced hyperlocomotion in mouse at 0.3 to 3 mg/kg, ip dosed 120 mins before test followed by L687,414 dosing for 15 mins before test and measured after 60 mins by Wilcoxon-Mann-Whitney test. The format is functional. Put shortly: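 Non-habituated mice received test agent (0.3, 1.0, 3.0 mg/kg) or vehicle i.p. 120 min before test, then 50 mg/kg L-687,414 or vehicle i.p. 15 min before test; locomotor activity recorded for 60 min; n=8 mice per group, mean ± SEM; Mann-Whitney and Dunn's multiple comparisons tests.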

The nature of series [12]: Efflux ratio in MDCK2-MDR1 cells at 1 uM incubated fro 1 hr by LC-MS/MS method. The format is ADME, cell-based, Canis lupus familiaris. Particulars: dog, MDCK-MDR1.
Series [13] in a line: Oral bioavailability in dog. The format is ADME, organism-based, Canis lupus familiaris. Particulars: in vivo.
A short description of series [14]: Oral bioavailability in Sprague-Dawley rat at measured after 8 to 24 hrs by LC-MS/MS method. The format is ADME, organism-based. Conditions: in vivo.
The target in series [15] is T1, Sodium- and chloride-dependent glycine transporter 1 (Homo sapiens). Put plainly: Non-competitive inhibition of GlyT1c (unknown origin) expressed in Xenopus laevis oocytes clamped at -60 mV assessed as reduction in glycine-induced membrane currents at 300 nM pre-treated with glycine for 1 min followed by compound dosing for 3 mins by two-electrode voltage clamp assay. The format is cell-based. Put shortly:
as §1

A short description of series [16]: Drug level in Sprague-Dawley rat brain at 0.2 mg/kg, ip measured after 8 to 24 hrs by LC-MS/MS method. Particulars: in vivo, read-out: Drug uptake. The format is ADME, organism-based.

Voltage-gated inwardly rectifying potassium channel KCNH2, sequence (Q12809 whole entry): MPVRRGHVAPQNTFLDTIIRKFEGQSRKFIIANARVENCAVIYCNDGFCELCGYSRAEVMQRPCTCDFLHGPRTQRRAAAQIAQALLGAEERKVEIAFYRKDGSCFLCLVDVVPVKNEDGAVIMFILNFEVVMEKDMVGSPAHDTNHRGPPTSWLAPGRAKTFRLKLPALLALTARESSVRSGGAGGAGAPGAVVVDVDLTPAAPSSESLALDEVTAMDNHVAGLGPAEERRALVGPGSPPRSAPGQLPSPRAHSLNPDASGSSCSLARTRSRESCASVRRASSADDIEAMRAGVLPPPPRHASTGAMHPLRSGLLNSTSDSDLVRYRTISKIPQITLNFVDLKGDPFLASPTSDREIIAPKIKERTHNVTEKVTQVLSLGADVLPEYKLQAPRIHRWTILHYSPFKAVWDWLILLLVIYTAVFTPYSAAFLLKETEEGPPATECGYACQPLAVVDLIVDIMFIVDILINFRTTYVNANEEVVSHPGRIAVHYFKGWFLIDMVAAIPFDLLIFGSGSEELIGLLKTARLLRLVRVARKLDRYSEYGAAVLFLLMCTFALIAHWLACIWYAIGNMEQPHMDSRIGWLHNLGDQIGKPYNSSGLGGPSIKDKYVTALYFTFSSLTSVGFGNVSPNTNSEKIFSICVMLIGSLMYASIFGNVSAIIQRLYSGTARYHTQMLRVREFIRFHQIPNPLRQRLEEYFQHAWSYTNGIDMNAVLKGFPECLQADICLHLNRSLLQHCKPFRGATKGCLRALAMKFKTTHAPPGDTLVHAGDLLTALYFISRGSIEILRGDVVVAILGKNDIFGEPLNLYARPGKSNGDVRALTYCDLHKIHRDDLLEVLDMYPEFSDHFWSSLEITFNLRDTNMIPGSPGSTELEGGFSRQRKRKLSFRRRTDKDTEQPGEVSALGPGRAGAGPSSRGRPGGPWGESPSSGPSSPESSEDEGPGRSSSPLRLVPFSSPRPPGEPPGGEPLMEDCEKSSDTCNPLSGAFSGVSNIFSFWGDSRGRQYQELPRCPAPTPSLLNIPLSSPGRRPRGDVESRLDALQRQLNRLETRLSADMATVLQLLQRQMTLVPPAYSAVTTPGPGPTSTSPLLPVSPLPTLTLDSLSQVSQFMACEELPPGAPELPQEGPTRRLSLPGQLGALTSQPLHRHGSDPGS

For `Cn1cnc(S(=O)(=O)NCCOc2ccc3c(c2)[C@@H](Cc2ccccc2)[C@@H](N2CCC2)CC3)c1`, the solubility in [1] is greater than 1000 µg/mL. Moreover, the values for the inhibition (in series [2]; in series [3]; with Mus musculus [11]) were 97%, 39% and “Dose-dependent effect”, respectively. Besides, in series [4], the fCmax was 2 nM. For the same compound, in series [5], the Ki was determined as 0.8 nM. In addition, the midpoint of inhibition in [6], the IC50, lay at 15000 nM. Also, the microsomal CLint at 0.5 µM in [7] came out at 55 µL/min/mg; in series [10], 10 µL/min/mg. Also, in [8], the Papp at 1 h, 1 µM was determined as 22 ×10⁻⁶ cm/s. The ED50 with Mus musculus [9] was determined as 1.4 mg/kg; in the series on Mus musculus [11], 0.8 mg/kg. The efflux ratio at 1 h, 1 µM in [12] came out at 12. Moreover, the bioavailability amounted to 75% in [13] and 17% in series [14].

Take `C[C@H](Oc1ccc(S(C)(=O)=O)cc1C(=O)N1CCN(c2ncc(C(F)(F)F)cc2F)CC1)C(F)(F)F` [BITOPERTIN]: the results for the inhibition in series [2] and in series [3] were 67% and 95%, respectively. Moreover, in series [5], the inhibitory constant (Ki) was determined as 47 nM. The inhibition result in [15] is “Active”.

In the case of `Cn1cnc(S(=O)(=O)NCCOc2ccc3c(c2)[C@@H](Cc2ccccc2)[C@@H](N2CCCC2)CC3)c1`, the solubility in [1] is greater than 1000 µg/mL. For the same compound, the fCmax in [4] stood at 2 nM. In series [5], affinity was put at a Ki of 1.2 nM. Moreover, the Papp at 1 h, 1 µM in series [8] is 17 ×10⁻⁶ cm/s. Moreover, the ED50 in the series with Mus musculus [9] amounted to 1.6 mg/kg. Further, the efflux ratio at 1 h, 1 µM in series [12] was 7.2. Further, the bioavailability in series [13] is 49%; in series [14] it was 29%.

The compound `Cn1cnc(S(=O)(=O)NCc2ccc3c(c2)[C@@H](Cc2ccccc2)[C@@H](N2CCC2)CC3)c1` (relative stereo) displayed a Ki in series [5] of 3 nM. In addition, the ED50 in the series with Mus musculus [9] came out at 1.8 mg/kg. Also, the values for the bioavailability in series [13] and in [14] were 75% and 51%, respectively.

In series [4], `O=S(=O)(CC1CC1)NC1CN(c2ccc3c(c2)[C@@H](Cc2ccccc2)[C@@H](N2CCC2)CC3)C1` came in with a fCmax of 18.7 nM. Further, the inhibition constant (Ki) in [5] came to 0.9 nM. In addition, in series [6], the IC50 came out at 4400 nM. Besides, the microsomal CLint at 0.5 µM was 85 µL/min/mg in [7] and less than 23 µL/min/mg in [10]. Besides, the ED50 in the series with Mus musculus [9] came to 0.2 mg/kg. Besides, in [16], the concentration was determined as 0.9 nM. Also, the efflux ratio at 1 h, 1 µM in [12] was 1.7.

The values are drawn from ChEMBL document CHEMBL4145681, “Discovery of Novel Aminotetralines and Aminochromanes as Selective and Competitive Glycine Transporter 1 (GlyT1) Inhibitors” (J Med Chem, 2018).
